Measured values: ChEMBL document CHEMBL1671842, “Synthesis and antibacterial activity of a novel class of 15-membered macrolide antibiotics, "11a-azalides"” (2011)
Values after ≈ are worked out from the molar mass of the structure shown.

Assays:
[1] = system: Streptococcus pneumoniae; assay: Antibacterial activity against erythromycin-resistant Streptococcus pneumoniae 205; type: functional
How it was run: (§1)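 MIC by broth microdilution following CLSI (formerly NCCLS) guidelines for S. pneumoniae.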

[2] = system: Streptococcus pneumoniae; assay: Antibacterial activity against erythromycin-susceptible Streptococcus pneumoniae ATCC 49619; type: functional; how it was run: as §1

Compound | MIC [1] | MIC [2]
CO[C@]1(C)C[C@H](O[C@H]2[C@H](C)[C@@H](O[C@@H]3O[C@H](C)C[C@H](N(C)C)[C@H]3O)[C@@](C)(O)C[C@@H](C)[C@H](O)[C@H](C)CN(C)CCOC(=O)[C@@H]2C)O[C@@H](C)[C@@H]1O | > 128 µg/mL | 4 µg/mL (≈ 5.79 µM)
CO[C@]1(C)C[C@H](O[C@H]2[C@H](C)[C@@H](O[C@@H]3O[C@H](C)C[C@H](N(C)C)[C@H]3O)[C@@](C)(O)C[C@@H](C)[C@H](O)[C@H](C)CN(C)[C@@H](COCc3ccccc3)COC(=O)[C@@H]2C)O[C@@H](C)[C@@H]1O | 128 µg/mL (≈ 158 µM) | 2 µg/mL (≈ 2.47 µM)
CO[C@]1(C)C[C@H](O[C@H]2[C@H](C)[C@@H](O[C@@H]3O[C@H](C)C[C@H](N(C)C)[C@H]3O)[C@@](C)(O)C[C@@H](C)[C@H](O)[C@H](C)CN(C)C[C@@H](COCc3ccccc3)OC(=O)[C@@H]2C)O[C@@H](C)[C@@H]1O | 64 µg/mL (≈ 78.9 µM) | 1 µg/mL (≈ 1.23 µM)
CO[C@]1(C)C[C@H](O[C@H]2[C@H](C)[C@@H](O[C@@H]3O[C@H](C)C[C@H](N(C)C)[C@H]3O)[C@@](C)(O)C[C@@H](C)[C@H](O)[C@H](C)CN(C)C[C@H](COCc3ccccc3)OC(=O)[C@@H]2C)O[C@@H](C)[C@@H]1O | 32 µg/mL (≈ 39.5 µM) | 0.12 µg/mL (≈ 0.148 µM)
CC[C@H]1OC(=O)[C@H](C)[C@@H](O[C@H]2C[C@@](C)(OC)[C@@H](O)[C@H](C)O2)[C@H](C)[C@@H](O[C@@H]2O[C@H](C)C[C@H](N(C)C)[C@H]2O)[C@](C)(OC)C[C@@H](C)C(=O)[C@H](C)[C@@H](O)[C@]1(C)O [CLARITHROMYCIN] | > 128 µg/mL | 0.03 µg/mL (≈ 0.0401 µM)
